# Measured values published in ChEMBL document CHEMBL3232713, “Synthesis, antiproliferative and anti-dengue virus evaluations of 2-aroyl-3-arylquinoline derivatives” (Eur J Med Chem, 2014).
# Activity calls are given as the source filed them. The rule behind the calls is not given here.
# Tests used:
# dengue virus type 2 [1] = experiment: Antiviral activity against DENV2 16681 infected in human Huh-7 cells at 20 uM after 3 days by luciferase reporter gene assay; assay type: functional; settings: Dengue virus, 16681, Huh-7, 72 h
# [2] = Cytotoxicity against human HuH7 cells assessed as cell viability at 20 uM after 3 days by XTT assay; assay type: cell-based, Huh-7; settings: read-out: Activity
# dengue virus type 2 [3] = experiment: Antiviral activity against DENV2 16681 infected in human Huh-7 cells at 5 uM after 3 days by luciferase reporter gene assay; assay type: functional; settings: Dengue virus, 16681, Huh-7, 72 h
# [4] = Cytotoxicity against human HuH7 cells assessed as cell viability at 100 uM after 3 days by XTT assay; assay type: cell-based, Huh-7; settings: read-out: Activity
# MDA-MB-231 [5] = experiment: Antiproliferative activity against human MDA-MB-231 cells after 3 days by XTT assay; assay type: functional, cell-based; settings: MDA-MB-231, 72 h
# [6] = Antiproliferative activity against human HuH7 cells after 3 days by XTT assay; assay type: functional, cell-based; settings: Huh-7, 72 h
# [7] = Antiproliferative activity against human H1299 cells after 3 days by XTT assay; assay type: functional, cell-based; settings: NCI-H1299, 72 h
# A549 = experiment: Antiproliferative activity against human A549 cells after 3 days by XTT assay; assay type: functional, cell-based; settings: A549, 72 h
# MCF7 = experiment: Antiproliferative activity against human MCF7 cells after 3 days by XTT assay; assay type: functional, cell-based; settings: MCF7, 72 h
# dengue virus type 2 [8] = experiment: Antiviral activity against DENV2 16681 infected in human Huh-7 cells assessed as reduction of viral NS5 mRNA expression at 5 to 20 uM after 3 days by RT-PCR analysis; assay type: functional, organism-based
# Summary of the method: (§1)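 Huh-7-DV-Fluc cells treated 3 days with compound at 5 and 20 µM (dose series 5–40 µM), 0.1% DMSO mock; total RNA extracted, DENV2 RNA quantified by RT-qPCR normalized to cellular GAPDH mRNA; mean ± SD of triplicate experiments.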
# dengue virus type 2 [9] = experiment: Antiviral activity against DENV2 16681 infected in human Huh-7 cells assessed as reduction of viral NS2B protein expression at 5 to 20 uM after 3 days by Western blot analysis; assay type: functional, organism-based
# Summary of the method: (§2)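 Huh-7-DV-Fluc cells exposed 3 days to compound at 5 and 20 µM, or 5–40 µM for dose series, 0.1% DMSO mock; lysates immunoblotted with rabbit polyclonal anti-NS2B (1:3000), GAPDH (1:10000) as loading control.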
# dengue virus type 2 [10] = experiment: Antiviral activity against DENV2 16681 infected in human Huh-7 cells after 3 days by luciferase reporter gene assay; assay type: functional, organism-based; settings: Dengue virus, 16681, Huh-7, 72 h
# [11] = Selectivity index, ratio of CC50 for human HuH7 cells to IC50 for DENV2 16681; assay type: functional, Huh-7
# [12] = Cytotoxicity against human HuH7 cells assessed as cell viability after 3 days by XTT assay; assay type: cell-based, Huh-7
# dengue virus type 2 [13] = experiment: Antiviral activity against DENV2 16681 infected in human Huh-7 cells assessed as reduction of viral NS2B protein expression after 3 days by Western blot analysis; assay type: functional, organism-based; summary of the method: as §2
# dengue virus type 2 [14] = experiment: Antiviral activity against DENV2 16681 infected in human Huh-7 cells assessed as reduction of viral NS5 mRNA expression after 3 days by RT-PCR analysis; assay type: functional, organism-based; summary of the method: as §1
# dengue virus type 2 [15] = experiment: Antiviral activity against DENV2 by cell based assay; assay type: functional, organism-based
# West Nile virus = experiment: Antiviral activity against West Nile virus by cell based assay; assay type: functional, organism-based
# MDA-MB-231 [16] = experiment: Growth inhibition of human MDA-MB-231 cells; assay type: functional
# [17] = Growth inhibition of human Hep3B cells; assay type: functional, Hep 3B2
Structure (SMILES),inhibition at 20 µM (dengue virus type 2 [1]),"viability at 72 h, 20 µM [2]",inhibition at 5 µM (dengue virus type 2 [3]),"viability at 72 h, 100 µM [4]",IC50 (MDA-MB-231 [5]),IC50 [6],further results
O=C(c1ccccc1)c1nc2ccccc2cc1-c1ccc(F)cc1,14.1%,74.8%,20.1%,45.9%,,,
O=C(c1ccc(OCCN2CCCC2)cc1)c1nc2ccccc2cc1-c1ccc(OCCN2CCCC2)cc1,,15.5%,,16.6%,8.42 µM,8.68 µM,IC50 [7]: 5.68 µM; IC50 (A549): 7.38 µM; IC50 (MCF7): 4.59 µM
O=C(c1ccc(O)cc1)c1nc2ccccc2cc1-c1ccc(OCCN2CCCC2)cc1,,91%,,18.1%,> 10 µM,> 10 µM,IC50 [7]: > 10 µM; IC50 (A549): > 10 µM; IC50 (MCF7): > 10 µM
COc1ccc(-c2cc3ccccc3nc2C(O)c2ccc(OC)cc2)cc1 (stereo not given),58.5%,71.1%,33.5%,31.9%,,,Activity (dengue virus type 2 [8]): Active; Activity (dengue virus type 2 [9]): Active; IC50 (dengue virus type 2 [10]): 18.2 µM; Ratio CC50/IC50 [11]: 3.47; CC50 at 72 h [12]: 63.1 µM
O=C(c1ccc(OCCN2CCCCC2)cc1)c1nc2ccccc2cc1-c1ccc(OCCN2CCCCC2)cc1,,18.4%,,15.8%,7.99 µM,6.59 µM,IC50 [7]: 6.18 µM; IC50 (A549): 6.53 µM; IC50 (MCF7): 4.66 µM
COc1ccc(-c2cc3ccccc3nc2C(=O)c2ccccc2)cc1,6.93%,93.1%,3.12%,87.8%,,,
COc1ccc(-c2cc3ccccc3nc2C(=O)c2cc(OC)c(OC)c(OC)c2)cc1,,74.1%,,35.1%,> 10 µM,> 10 µM,IC50 [7]: > 10 µM; IC50 (A549): > 10 µM; IC50 (MCF7): > 10 µM
COc1ccc(-c2cc3cc(F)ccc3nc2C(O)c2ccccc2)cc1 (stereo not given),19.1%,87.4%,16.1%,30.7%,,,
CN(C)CCCOc1ccc(-c2cc3ccccc3nc2C(=O)c2ccc(O)cc2)cc1,,80.4%,,16.8%,> 10 µM,> 10 µM,IC50 [7]: > 10 µM; IC50 (A549): > 10 µM; IC50 (MCF7): > 10 µM
COc1ccc(C(=O)c2nc3ccccc3cc2-c2ccc(OC)cc2)cc1,14.1%,96.1%,10.1%,68.2%,,,
COc1ccc(-c2cc3ccccc3nc2C(O)c2ccccc2)cc1 (stereo not given),65.1%,96.6%,45.3%,68.1%,,,Activity (dengue virus type 2 [13]): Dose-dependent effect; Activity (dengue virus type 2 [8]): Active; Activity (dengue virus type 2 [9]): Active; IC50 (dengue virus type 2 [10]): 12.6 µM; Ratio CC50/IC50 [11]: >7.96; CC50 at 72 h [12]: > 100 µM; Activity (dengue virus type 2 [14]): Dose-dependent effect
OC(c1ccccc1)c1nc2ccccc2cc1-c1ccc(F)cc1 (stereo not given),10.2%,109%,13.1%,90.9%,,,
NC(=O)c1ncn([C@@H]2O[C@H](CO)[C@@H](O)[C@H]2O)n1 [RIBAVIRIN],67.5%,71.4%,32%,26.8%,,,IC50 (dengue virus type 2 [10]): 12.6 µM; Ratio CC50/IC50 [11]: 4.47; CC50 at 72 h [12]: 56.3 µM
COc1ccc(-c2cc3cc(OC)ccc3nc2C(=O)c2ccccc2)cc1,53.1%,87.6%,36.2%,84.3%,,,IC50 (dengue virus type 2 [10]): 17.4 µM; Ratio CC50/IC50 [11]: >5.76; CC50 at 72 h [12]: > 100 µM
OC(c1ccccc1)c1nc2ccc(F)cc2cc1-c1ccc(F)cc1 (stereo not given),23.1%,129%,22.2%,92.3%,,,
O=C(c1ccc(O)cc1)c1nc2ccccc2cc1-c1ccc(OCCN2CCCCC2)cc1,,77.5%,,19.5%,> 10 µM,> 10 µM,IC50 [7]: > 10 µM; IC50 (A549): > 10 µM; IC50 (MCF7): > 10 µM
COc1ccc(-c2cc3cc(OC)ccc3nc2C(O)c2ccccc2)cc1 (stereo not given),61.2%,87.7%,38%,26%,,,Activity (dengue virus type 2 [8]): Active; Activity (dengue virus type 2 [9]): Active; IC50 (dengue virus type 2 [10]): 14.1 µM; Ratio CC50/IC50 [11]: 4.87; CC50 at 72 h [12]: 68.9 µM
CCOc1ccc2nc(C)cc(Nc3ccc(OCc4ccccc4Cl)cc3)c2c1,,,,,,,IC50 (dengue virus type 2 [15]): 5 µM; IC50 (West Nile virus): 1.9 µM
CN(C)CCCOc1ccc(C(=O)c2nc3ccccc3cc2-c2ccc(OCCCN(C)C)cc2)cc1,,17.6%,,19.2%,7.14 µM,6.44 µM,IC50 [7]: 4.98 µM; IC50 (A549): 6.35 µM; IC50 (MCF7): 4.47 µM
COc1ccc(-c2cc3ccccc3nc2C(O)c2cc(OC)c(OC)c(OC)c2)cc1 (stereo not given),38.2%,93.6%,22.3%,62.5%,,,
CC[C@@]1(O)C(=O)OCc2c1cc1n(c2=O)Cc2cc3c(CN(C)C)c(O)ccc3nc2-1 [TOPOTECAN],,,,,< 0.1 µM,8.61 µM,
Fc1ccc2nc(-c3ccc(OCCN4CCCCC4)cc3)c(-c3ccc(OCCN4CCCCC4)cc3)cc2c1,,,,,,,GI50 (MDA-MB-231 [16]): 0.72 µM; GI50 [17]: 0.71 µM
O=C(c1ccc(O)cc1)c1nc2ccccc2cc1-c1ccc(O)cc1,62.1%,90.3%,38.7%,65.1%,,,Activity (dengue virus type 2 [13]): Dose-dependent effect; Activity (dengue virus type 2 [8]): Active; Activity (dengue virus type 2 [9]): Active; IC50 (dengue virus type 2 [10]): 13.2 µM; Ratio CC50/IC50 [11]: >7.6; CC50 at 72 h [12]: > 100 µM; Activity (dengue virus type 2 [14]): Dose-dependent effect
O=C(c1ccccc1)c1nc2ccc(F)cc2cc1-c1ccc(F)cc1,9.13%,96.3%,32.1%,75.1%,,,
COc1ccc(-c2cc3cc(F)ccc3nc2C(=O)c2ccccc2)cc1,5.11%,96%,7.24%,89.7%,,,
